The values below come from ChEMBL document CHEMBL3244059, “Synthesis and pharmacological activity of a phosphate ester of delta8-tetrahydrocannabinol” (J Med Chem, 1978).

The source made the active and inactive calls. The calls are words filed in the database; no cut-off is given here.

Data set [1] relates to Mus musculus. Kind of data set: Acute toxicity in ddN mouse assessed as mortality up to 160 mg/kg, iv after 24 hrs. Conditions: in vivo. The format is organism-based. On the set-up: dose 160 mg/kg, route intravenous. The method in brief:
(§1)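 Mice dosed iv via tail vein, 0.1 mL/10 g body weight; parent compound as suspension in 1% Tween 80, phosphate as solution in saline. Eight animals per dose.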

Data set [2] relates to Mus musculus. Kind of data set: Cataleptogenic activity in iv dosed ddN mouse assessed as induction of catalepsy after 60 mins by bar test. The format is functional. An outline of the steps:
(§2)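 Catalepsy scored by a modified simple bar test at 30 and 60 min after iv tail-vein injection (0.1 mL/10 g; 1% Tween 80 suspension or saline solution). Eight mice per dose; vehicle controls. ED50 with 95% confidence limits at peak time.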

For data set [3], the system named is Mus musculus. Kind of data set: Cataleptogenic activity in iv dosed ddN mouse assessed as induction of catalepsy after 30 to 60 mins by bar test. The format is functional. An outline of the steps: as §2
For data set [4], the system named is Mus musculus. Description: Potentiation of thiopental-induced sleep in iv dosed ddN mouse assessed as loss of righting reflex after 60 mins administered with saline. The format is functional. An outline of the steps: (§3)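 Pretreatment given iv (saline solution or 1% Tween 80 suspension; vehicle controls for each), followed 30 or 60 min later by thiopental 80 mg/kg iv. Sleep measured as loss of righting reflex. Potentiation counted positive when sleeping time exceeded twice the matching control. Eight mice per dose; ED50 with confidence limits.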

Data set [5] concerns Mus musculus. Kind of data set: Potentiation of thiopental-induced sleep in iv dosed ddN mouse assessed as loss of righting reflex after 30 to 60 mins. The format is functional. The method in brief: as §3
The subject of data set [6] is Mus musculus. Description: Hypothermic activity in ddN mouse assessed as reduction of rectal temperature at 10 mg/kg, iv after 2 hrs. The format is functional. An outline of the steps:
(§4)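 Rectal temperature taken with a thermistor thermometer after iv tail-vein dosing at 10 or 20 mg/kg (1% Tween 80 suspension or saline solution). Room held at 23 ± 1 °C; time course followed up to 5 h. Decline reported as mean ± SE of eight mice.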

For data set [7], the system named is Mus musculus. Description: Hypothermic activity in ddN mouse assessed as reduction of rectal temperature at 20 mg/kg, iv after 2 hrs. It is filed as functional. The method in brief:
as §4

Data set [8] can be described thus: Drug metabolism in mouse liver homogenates assessed as compound hydrolysis at pH 9.6 after 15 mins by spectrophotometric analysis in presence of alkaline phosphatase. To be noted: read-out: Drug metabolism. It is filed as ADME, tissue-based. The method in brief:
(§5)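 Substrate (1.5 μmol) incubated at 37 °C with mouse liver homogenate (equivalent to 0.1 g liver) in 0.1 M glycine buffer pH 9.6 or 0.1 M acetate buffer pH 5.0. Sampled at 15, 30 and 60 min. Percent hydrolysis given as mean of duplicate determinations.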

The nature of data set [9]: Drug metabolism in mouse liver homogenates assessed as compound hydrolysis at pH 9.6 after 30 mins by spectrophotometric analysis in presence of alkaline phosphatase. The format is ADME, tissue-based. Conditions: read-out: Drug metabolism. The method in brief: as §5
Data set [10] can be described thus: Drug metabolism in mouse liver homogenates assessed as compound hydrolysis at pH 9.6 after 60 mins by spectrophotometric analysis in presence of alkaline phosphatase. It is filed as ADME, tissue-based. To be noted: read-out: Drug metabolism. The method in brief:
as §5

Data set [11] in a line: Drug metabolism in mouse liver homogenates assessed as compound hydrolysis at pH 5 after 15 mins by spectrophotometric analysis in presence of alkaline phosphatase. Conditions: read-out: Drug metabolism. The format is ADME, tissue-based. The method in brief: as §5
The nature of data set [12]: Drug metabolism in mouse liver homogenates assessed as compound hydrolysis at pH 5 after 30 mins by spectrophotometric analysis in presence of alkaline phosphatase. Conditions: read-out: Drug metabolism. It is filed as ADME, tissue-based. The method in brief: as §5
The nature of data set [13]: Drug metabolism in mouse liver homogenates assessed as compound hydrolysis at pH 5 after 60 mins by spectrophotometric analysis in presence of alkaline phosphatase. Conditions: read-out: Drug metabolism. It is filed as ADME, tissue-based. An outline of the steps:
as §5

Data set [14] in a line: Acute toxicity in iv dosed ddN mouse assessed as mortality after 24 hrs. The format is organism-based. Conditions: in vivo. The method in brief:
as §1

The test system of data set [15] is Mus musculus. Description: Cataleptogenic activity in iv dosed ddN mouse assessed as induction of catalepsy after 30 mins by bar test. It is filed as functional, organism-based. An outline of the steps:
as §2

The test system of data set [16] is Mus musculus. Description: Potentiation of thiopental-induced sleep in iv dosed ddN mouse assessed as loss of righting reflex after 60 mins administered with 1% Tween-80. It is filed as functional, organism-based. The method in brief:
as §3

Data set [17] has as its system Mus musculus. Kind of data set: Hypothermic activity in ddN mouse assessed as reduction of rectal temperature at 10 mg/kg, iv after 1 hr. The format is functional. An outline of the steps:
as §4

For data set [18], the system named is Mus musculus. Kind of data set: Hypothermic activity in ddN mouse assessed as reduction of rectal temperature at 20 mg/kg, iv after 1 hr. It is filed as functional. An outline of the steps:
as §4

Regarding `CCCCCc1cc2c(c(OP(=O)([O-])[O-])c1)[C@@H]1CC(C)=CC[C@H]1C(C)(C)O2.[Na+].[Na+]`, the figures for the Activity result in the data set on Mus musculus [1], in the data set on Mus musculus [2] and in the data set on Mus musculus [4] were “Non-toxic”, 10% and 7%, respectively. For the same compound, the ED50 was determined as 37 mg/kg with Mus musculus [3] and 17.5 mg/kg with Mus musculus [5]. The T is 2.4 °C in the data set on Mus musculus [6] and 5 °C with Mus musculus [7]. For the same compound, the metabolised at 0.25 h in data set [8] turned out to be 7.8%; in data set [11] it was 15.3%. Moreover, the results for the metabolised at 0.5 h in data set [9] and in data set [12] were 13.9% and 20.7%, respectively. Further, the metabolised at 1 h in data set [10] stood at 24.5%; in data set [13] it was 29.2%.
In the case of `O=[N+]([O-])c1ccc(OP(=O)(O)O)cc1` [p-NITROPHENYLPHOSPHATE], the metabolised at 0.25 h in data set [8] was found to be 21.5%; in data set [11], 88.9%. Further, the metabolised at 0.5 h in data set [9] was 36.4%; in [12], 96.7%. Moreover, the results for the metabolised at 1 h in data set [10] and in [13] were 73.6% and 97.7%, respectively.
With `CCCCCc1cc(O)c2c(c1)OC(C)(C)[C@@H]1CC=C(C)C[C@@H]21` [DELTA-8-TETRAHYDROCANNABINOL], in [14], the LD50 at 24 h is 27.5 mg/kg. Also, the result with Mus musculus [15] and in the data set on Mus musculus [16] was Active. For the same compound, the figures for the ED50 with Mus musculus [3] and in the data set on Mus musculus [5] were 3.3 mg/kg and 1.2 mg/kg, respectively. The T in the data set with Mus musculus [17] is 3.8 °C; with Mus musculus [18], 4.8 °C.
